According to PMC8269116 (Journal of psychopharmacology (Oxford, England), 2019):
“And” between values parts separate entries of the source, which are not always exact repeats. Identical values can stand only once. Like-named read-outs stand apart in the source and are kept apart here.

Experiments:
[1] = target: T1, NET (Homo sapiens, UniProt P23975); test: [3H]norepinephrine uptake inhibition in HEK 293 cells overexpressing human NET; format: cell-based
[2] = target: T2, DAT (Homo sapiens, UniProt Q01959); test: [3H]dopamine uptake inhibition in HEK 293 cells overexpressing human DAT; format: cell-based; conditions: for DAT/SERT ratio: 1/DAT IC50 : 1/SERT IC50, mean and 95% confidence interval
[3] = target: human 5-HT transporter (SERT) (Homo sapiens, UniProt P31645); test: [3H]5-HT uptake inhibition in HEK 293 cells overexpressing human SERT; format: cell-based
[4] = target: T1, NET; test: Radioligand binding, N-methyl-[3H]nisoxetine displacement
[5] = target: T2, DAT; test: Radioligand binding, [3H]WIN35,428 displacement
[6] = target: SERT (Homo sapiens, UniProt P31645); test: Radioligand binding, [3H]citalopram displacement
[7] = target: dopamine D2 receptors (Homo sapiens, UniProt P14416); test: Radioligand binding, [3H]spiperone displacement
[8] = target: T3, α1 adrenergic receptor (α1A) (Homo sapiens, UniProt P35348); test: Radioligand binding, [3H]prazosin displacement
T3 sequence (P35348 1-466): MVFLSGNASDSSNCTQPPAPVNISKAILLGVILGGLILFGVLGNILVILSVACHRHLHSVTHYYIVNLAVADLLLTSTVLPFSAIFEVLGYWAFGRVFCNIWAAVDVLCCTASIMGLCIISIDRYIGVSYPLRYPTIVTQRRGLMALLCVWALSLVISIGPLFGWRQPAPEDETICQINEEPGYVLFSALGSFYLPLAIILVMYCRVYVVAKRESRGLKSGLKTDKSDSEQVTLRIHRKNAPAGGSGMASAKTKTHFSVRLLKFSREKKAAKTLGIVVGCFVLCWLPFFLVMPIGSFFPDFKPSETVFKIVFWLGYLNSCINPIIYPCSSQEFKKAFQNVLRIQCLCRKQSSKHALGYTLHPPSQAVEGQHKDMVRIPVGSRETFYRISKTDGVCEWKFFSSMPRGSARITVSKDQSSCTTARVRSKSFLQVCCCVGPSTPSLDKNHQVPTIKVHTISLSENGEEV

[9] = target: T4, α2 adrenergic receptor (α2A) (Homo sapiens, UniProt P08913); test: Radioligand binding, [3H]rauwolscine displacement
T4 sequence (P08913 1-465): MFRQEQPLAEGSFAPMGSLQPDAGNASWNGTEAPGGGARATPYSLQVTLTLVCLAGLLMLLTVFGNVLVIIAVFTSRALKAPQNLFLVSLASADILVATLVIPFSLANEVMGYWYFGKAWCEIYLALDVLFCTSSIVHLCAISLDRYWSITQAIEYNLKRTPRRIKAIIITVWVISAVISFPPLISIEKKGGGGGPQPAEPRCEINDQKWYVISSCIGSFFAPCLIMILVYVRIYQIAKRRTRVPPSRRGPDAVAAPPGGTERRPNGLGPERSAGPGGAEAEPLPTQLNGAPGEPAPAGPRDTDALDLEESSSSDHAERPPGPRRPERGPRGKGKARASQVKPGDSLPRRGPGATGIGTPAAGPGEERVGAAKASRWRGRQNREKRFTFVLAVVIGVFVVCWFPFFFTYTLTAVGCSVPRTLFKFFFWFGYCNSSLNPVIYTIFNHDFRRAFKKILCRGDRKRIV

[10] = target: T5, 5-HT1A receptor (Homo sapiens, UniProt P08908); test: Radioligand binding, [3H]8-hydroxy-2-
T5 sequence (P08908 1-422): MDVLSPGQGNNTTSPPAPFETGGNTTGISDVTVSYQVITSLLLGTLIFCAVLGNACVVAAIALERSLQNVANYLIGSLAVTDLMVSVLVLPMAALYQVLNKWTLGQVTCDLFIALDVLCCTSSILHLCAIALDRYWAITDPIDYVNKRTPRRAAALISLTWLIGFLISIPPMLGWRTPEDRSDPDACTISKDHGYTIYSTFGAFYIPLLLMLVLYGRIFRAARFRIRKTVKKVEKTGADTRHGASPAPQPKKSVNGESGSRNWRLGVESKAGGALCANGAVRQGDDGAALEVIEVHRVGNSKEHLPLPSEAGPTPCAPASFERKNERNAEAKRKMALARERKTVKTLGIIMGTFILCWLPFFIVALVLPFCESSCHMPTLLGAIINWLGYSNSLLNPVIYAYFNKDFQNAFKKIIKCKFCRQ

[11] = target: 5-HT2A receptor (Homo sapiens, UniProt P28223); test: Radioligand binding, [3H]ketanserin displacement
[12] = target: rat TAAR1 (Rattus norvegicus, UniProt Q923Y9); test: Radioligand binding, [3H]RO5166017 displacement
[13] = target: mouse TAAR1 (Mus musculus, UniProt Q923Y8); test: Radioligand binding, [3H]RO5166017 displacement
[14] = target: human 5-HT2B receptor (Homo sapiens, UniProt P41595); test: 5-HT2B receptor activation, FLIPR calcium assay in HEK 293 cells; format: cell-based
[15] = healthy human subjects, oral MDMA; ref Schmid et al., 2016; cited from earlier work
[16] = target: T6, 5-HT2C receptor (Homo sapiens, UniProt P28335); test: biochemical; format: binding
T6 sequence (P28335 33-458): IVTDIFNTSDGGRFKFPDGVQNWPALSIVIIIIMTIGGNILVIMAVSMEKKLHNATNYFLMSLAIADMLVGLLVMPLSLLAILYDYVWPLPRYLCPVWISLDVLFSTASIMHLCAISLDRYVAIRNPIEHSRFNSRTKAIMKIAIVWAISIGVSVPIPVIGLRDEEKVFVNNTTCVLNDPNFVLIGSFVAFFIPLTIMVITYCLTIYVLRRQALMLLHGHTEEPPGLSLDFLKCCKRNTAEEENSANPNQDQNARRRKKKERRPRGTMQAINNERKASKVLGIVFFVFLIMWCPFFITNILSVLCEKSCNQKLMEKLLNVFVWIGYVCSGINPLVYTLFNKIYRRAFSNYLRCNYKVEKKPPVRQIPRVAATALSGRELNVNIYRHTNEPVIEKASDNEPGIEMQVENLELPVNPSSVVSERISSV

[17] = rat plasma, subcutaneous methylone; ref Elmore et al., 2017; cited from earlier work
[18] = after subcutaneous injection of methylone; ref Stefkova et al., 2017; cited from earlier work
[19] = ref Lopez-Arnau et al., 2013, cited from earlier work
[20] = target: T7, human TAAR1 (Homo sapiens, UniProt Q96RJ0); test: Human TAAR1 activation, cAMP assay in HEK 293 cells; format: cell-based
T7 sequence (Q96RJ0 1-339): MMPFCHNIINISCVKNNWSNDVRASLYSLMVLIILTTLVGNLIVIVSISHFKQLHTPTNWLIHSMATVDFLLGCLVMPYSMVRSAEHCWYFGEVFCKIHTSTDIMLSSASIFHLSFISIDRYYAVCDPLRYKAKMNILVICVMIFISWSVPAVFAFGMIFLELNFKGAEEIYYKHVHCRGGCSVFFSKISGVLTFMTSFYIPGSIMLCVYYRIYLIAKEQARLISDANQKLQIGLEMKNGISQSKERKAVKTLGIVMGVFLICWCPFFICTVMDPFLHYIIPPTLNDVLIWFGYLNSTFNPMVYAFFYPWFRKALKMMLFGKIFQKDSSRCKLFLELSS
Summary of the method: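 Recombinant HEK 293 cells expressing human TAAR1 were pelleted, resuspended, seeded at 80,000/well and incubated 20 h at 37 °C. After a PBS wash, the cells were preincubated 60 min at 37 °C in KRB with 1 mM IBMX. Test compound (300 pM–30 μM, duplicate), β-phenylethylamine (maximal response) or basal control was added for 40 min at 37 °C. Cells were lysed 120 min at RT with Ru-cAMP Alexa700 anti-cAMP antibody mix, and fluorescence was read against a per-plate cAMP standard curve (0.13 nM–10 μM).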

Chain of 5-HT2A receptor (P28223 whole entry): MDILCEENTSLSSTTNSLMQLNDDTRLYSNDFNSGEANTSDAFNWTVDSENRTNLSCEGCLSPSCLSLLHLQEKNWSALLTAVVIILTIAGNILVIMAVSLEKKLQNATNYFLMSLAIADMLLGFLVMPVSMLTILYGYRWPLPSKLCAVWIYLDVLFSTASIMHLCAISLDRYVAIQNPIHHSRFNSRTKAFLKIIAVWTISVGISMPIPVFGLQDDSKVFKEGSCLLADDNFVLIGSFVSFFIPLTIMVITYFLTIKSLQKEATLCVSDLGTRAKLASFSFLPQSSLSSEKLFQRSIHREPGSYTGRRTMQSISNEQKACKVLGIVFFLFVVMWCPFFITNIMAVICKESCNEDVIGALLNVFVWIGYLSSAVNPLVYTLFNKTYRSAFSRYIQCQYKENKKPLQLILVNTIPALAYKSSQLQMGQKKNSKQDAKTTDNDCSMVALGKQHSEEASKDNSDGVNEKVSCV
Chain of mouse TAAR1 (Q923Y8 whole entry): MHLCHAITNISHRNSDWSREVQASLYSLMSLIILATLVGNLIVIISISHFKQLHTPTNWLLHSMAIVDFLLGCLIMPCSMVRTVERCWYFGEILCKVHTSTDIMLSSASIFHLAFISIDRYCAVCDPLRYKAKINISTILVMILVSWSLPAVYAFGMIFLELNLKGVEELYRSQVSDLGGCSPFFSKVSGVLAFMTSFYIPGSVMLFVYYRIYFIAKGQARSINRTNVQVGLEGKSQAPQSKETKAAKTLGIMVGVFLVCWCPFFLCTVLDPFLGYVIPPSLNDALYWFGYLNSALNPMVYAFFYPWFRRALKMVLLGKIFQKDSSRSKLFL
Chain of dopamine D2 receptors (P14416 whole entry): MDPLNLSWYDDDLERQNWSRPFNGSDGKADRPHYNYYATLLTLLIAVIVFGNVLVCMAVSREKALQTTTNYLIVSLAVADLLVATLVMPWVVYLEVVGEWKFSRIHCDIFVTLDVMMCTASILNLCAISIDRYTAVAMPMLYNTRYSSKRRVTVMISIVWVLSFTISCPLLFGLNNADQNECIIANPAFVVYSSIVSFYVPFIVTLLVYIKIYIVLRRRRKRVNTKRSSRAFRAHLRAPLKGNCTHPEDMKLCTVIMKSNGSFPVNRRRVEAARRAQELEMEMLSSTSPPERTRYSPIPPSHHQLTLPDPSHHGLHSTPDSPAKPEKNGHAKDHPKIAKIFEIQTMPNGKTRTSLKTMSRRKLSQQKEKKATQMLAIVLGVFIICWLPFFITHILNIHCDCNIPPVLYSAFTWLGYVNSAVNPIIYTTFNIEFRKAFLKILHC
T1 sequence (P23975 whole entry): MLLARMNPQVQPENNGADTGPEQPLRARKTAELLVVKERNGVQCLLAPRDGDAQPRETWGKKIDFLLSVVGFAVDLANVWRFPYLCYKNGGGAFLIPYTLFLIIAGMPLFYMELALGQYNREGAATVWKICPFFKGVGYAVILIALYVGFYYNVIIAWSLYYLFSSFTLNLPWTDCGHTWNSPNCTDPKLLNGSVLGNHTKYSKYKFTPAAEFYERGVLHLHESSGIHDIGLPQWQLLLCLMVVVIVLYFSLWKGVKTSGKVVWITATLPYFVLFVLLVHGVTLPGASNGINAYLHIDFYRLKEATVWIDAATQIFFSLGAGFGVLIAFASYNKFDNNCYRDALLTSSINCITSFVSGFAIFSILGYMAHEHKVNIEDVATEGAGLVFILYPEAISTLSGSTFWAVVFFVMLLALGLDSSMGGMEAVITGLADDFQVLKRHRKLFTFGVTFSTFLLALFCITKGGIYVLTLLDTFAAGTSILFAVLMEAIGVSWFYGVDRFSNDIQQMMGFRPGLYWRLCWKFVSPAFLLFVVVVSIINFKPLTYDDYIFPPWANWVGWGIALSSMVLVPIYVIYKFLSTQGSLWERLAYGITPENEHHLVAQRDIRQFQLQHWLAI
Chain of human 5-HT transporter (SERT) (P31645 whole entry): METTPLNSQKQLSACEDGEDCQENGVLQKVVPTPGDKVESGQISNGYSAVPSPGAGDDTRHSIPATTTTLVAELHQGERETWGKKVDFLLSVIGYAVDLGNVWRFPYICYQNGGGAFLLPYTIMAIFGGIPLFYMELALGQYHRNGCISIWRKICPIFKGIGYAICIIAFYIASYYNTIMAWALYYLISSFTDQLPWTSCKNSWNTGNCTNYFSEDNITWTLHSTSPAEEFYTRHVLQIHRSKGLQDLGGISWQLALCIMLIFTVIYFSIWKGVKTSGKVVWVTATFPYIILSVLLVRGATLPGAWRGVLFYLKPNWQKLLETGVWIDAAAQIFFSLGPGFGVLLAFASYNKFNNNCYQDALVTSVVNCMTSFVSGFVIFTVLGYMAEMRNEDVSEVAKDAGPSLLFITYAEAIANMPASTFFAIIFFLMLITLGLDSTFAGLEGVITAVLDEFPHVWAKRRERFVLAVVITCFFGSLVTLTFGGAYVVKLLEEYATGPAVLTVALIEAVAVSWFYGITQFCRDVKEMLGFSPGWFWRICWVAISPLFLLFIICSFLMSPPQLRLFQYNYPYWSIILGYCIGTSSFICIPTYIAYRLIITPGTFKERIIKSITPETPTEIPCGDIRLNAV
Chain of SERT (P31645 whole entry): as above
Chain of rat TAAR1 (Q923Y9 whole entry): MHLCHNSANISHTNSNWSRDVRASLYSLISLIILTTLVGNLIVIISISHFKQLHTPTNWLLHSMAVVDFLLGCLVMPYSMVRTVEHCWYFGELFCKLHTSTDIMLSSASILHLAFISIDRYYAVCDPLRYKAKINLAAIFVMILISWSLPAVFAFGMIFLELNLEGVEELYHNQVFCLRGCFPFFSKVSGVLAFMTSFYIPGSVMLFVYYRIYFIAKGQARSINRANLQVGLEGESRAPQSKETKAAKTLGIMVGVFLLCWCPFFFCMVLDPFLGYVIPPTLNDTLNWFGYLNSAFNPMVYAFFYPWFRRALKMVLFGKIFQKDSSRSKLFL
T2 sequence (Q01959 whole entry): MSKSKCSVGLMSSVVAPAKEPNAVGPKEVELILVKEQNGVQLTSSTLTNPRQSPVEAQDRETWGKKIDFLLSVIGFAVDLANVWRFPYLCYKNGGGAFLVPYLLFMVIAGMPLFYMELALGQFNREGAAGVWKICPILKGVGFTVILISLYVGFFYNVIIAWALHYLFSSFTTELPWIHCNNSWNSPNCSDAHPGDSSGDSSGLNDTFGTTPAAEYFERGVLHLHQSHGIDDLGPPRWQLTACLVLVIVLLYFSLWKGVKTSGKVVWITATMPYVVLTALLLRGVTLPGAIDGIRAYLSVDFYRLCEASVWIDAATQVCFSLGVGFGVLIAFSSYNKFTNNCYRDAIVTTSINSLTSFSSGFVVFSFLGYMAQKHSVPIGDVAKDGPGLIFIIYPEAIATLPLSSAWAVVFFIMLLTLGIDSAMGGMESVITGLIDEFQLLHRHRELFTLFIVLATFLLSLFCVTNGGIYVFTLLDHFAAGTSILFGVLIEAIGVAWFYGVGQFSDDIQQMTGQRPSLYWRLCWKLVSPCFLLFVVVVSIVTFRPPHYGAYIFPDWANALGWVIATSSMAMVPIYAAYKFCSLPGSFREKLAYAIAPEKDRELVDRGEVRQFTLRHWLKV
Chain of human 5-HT2B receptor (P41595 whole entry): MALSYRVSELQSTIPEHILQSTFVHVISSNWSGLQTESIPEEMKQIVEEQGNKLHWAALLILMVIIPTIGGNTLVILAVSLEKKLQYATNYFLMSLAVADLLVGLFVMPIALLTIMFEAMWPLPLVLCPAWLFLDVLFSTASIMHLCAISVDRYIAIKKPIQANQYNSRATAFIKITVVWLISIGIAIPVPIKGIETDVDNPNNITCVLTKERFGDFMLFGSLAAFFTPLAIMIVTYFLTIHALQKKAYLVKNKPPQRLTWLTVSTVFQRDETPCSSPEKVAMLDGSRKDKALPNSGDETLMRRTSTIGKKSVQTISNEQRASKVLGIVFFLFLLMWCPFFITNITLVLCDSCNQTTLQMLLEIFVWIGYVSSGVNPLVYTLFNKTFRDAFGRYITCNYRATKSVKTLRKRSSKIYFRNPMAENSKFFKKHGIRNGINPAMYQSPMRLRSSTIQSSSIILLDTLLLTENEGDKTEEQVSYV

Compound	IC50 [1] [µM]	IC50 [2] [µM]	IC50 [3] [µM]	Ki [4] [µM]	Ki [5] [µM]	Ki [6] [µM]	Ki [7] [µM]	Ki [8] [µM]	Ki [9] [µM]	Ki [10] [µM]	Ki [11] [µM]	Ki [12] [µM]	Ki [13] [µM]	DAT/SERT ratio [2]	further results
CC(N)Cc1ccc2c(c1)OCO2 (stereo not shown) [MDA, 3,4-methylenedioxyamphetamine, reference compound]	0.38	17	4.3	> 8.8	> 8.5	> 7.4	> 13	8.8 ± 0.6	2.6 ± 0.1	9 ± 0.8	3.2 ± 0.8	0.22 ± 0.03	0.18 ± 0.03		EC50 [14]: 0.2 ± 0.01 µM; 5-HT2B receptor activation efficacy ([14]; relative to 5-HT activity defined as 100%): 51 ± 7%; Cmax as % of the Cmax of MDMA [15]: 4–8%
CNC(C)C(=O)c1ccc2c(c1)OCO2 (stereo not shown) [Methylone, 3,4-methylenedioxymethcathinone, reference compound]	0.56	6.6	18	> 8.7	2.3 ± 0.1	> 7.5	> 13	> 9.5	> 5	> 17	> 12	> 5	> 4.7	2.7 (1.9–3.8)	Ki [16]: > 14 µM; time at which Cmax was reached [17]: 15 min; brain vs. serum concentration, times higher [18]: approximately five; time of maximum brain and serum concentrations [18]: 30 min; Tmax ([19]; 15 mg/kg oral dose): 30 min; Tmax ([19]; 30 mg/kg oral dose): 60 min
COc1cc(CC(C)N)ccc1O (stereo not shown) [HMA, 4-hydroxy-3-methyoxyamphetamine]														270 (96–830)	maximum dopamine transporter inhibition ([2]; partial inhibition of dopamine uptake): 66%; IC50 ([3]; read-out: SERT IC50, 5-HT uptake inhibition, mean and 95% confidence interval): 35 µM; Ki ([4]; read-out: NET Ki, mean±SD, n=3): > 8.8 µM; Ki ([5]; read-out: DAT Ki, mean±SD, n=3): > 8.5 µM; Ki ([6]; read-out: SERT Ki, mean±SD, n=3): > 7.4 µM; Ki ([7]; read-out: D2 Ki, mean±SD, n=3): > 13 µM; Ki ([8]; read-out: α1A Ki, mean±SD, n=3): > 9.5 µM; Ki ([9]; read-out: α2A Ki, mean±SD, n=3): > 4.7 µM; Ki ([10]; read-out: 5-HT1A Ki, mean±SD, n=3): > 18 µM; Ki ([11]; read-out: 5-HT2A Ki, mean±SD, n=3): > 12 µM; Ki ([16]; read-out: 5-HT2c Ki, mean±SD, n=3): > 5.1 µM; Ki ([12]; read-out: TAAR1rat Ki, mean±SD, n=3): 0.15 ± 0.02 µM; Ki ([13]; read-out: TAAR1mouse Ki, mean±SD, n=3): 0.05 ± 0.02 µM; EC50 ([20]; read-out: human TAAR1 activation EC50): 10.4 µM and 10 µM; human TAAR1 activation efficacy ([20]; β-phenylethylamine as maximal response): 51 ± 12%
